Source: PubChem BioAssay (Broad Institute)
Hits are enriched below; roughly 2.2% of the tested compounds scored in any of these assays.
Ecoli rRNA inh: reduced GFP signal of wild-type E. coli, primary screen, bacterial rRNA inhibitor project, GFP/RFP fluorescence, OD600, single point | AID 720706, 2013 | E. coli WT GFP vs humanized-ribosome RFP mutants, 24 h; stronger effect = lower value; DMSO median 0, no signal -100 | GFP signal change (wild-type ribosome), % (test concentration not listed) | actives 1.6% (n = 350,000);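 active means significant combined selectivity score with lowered wild-type GFP, culture density cut under 30%, mutant RFP and density less affected; inactive means any of these conditions unmet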
PvdQ acylase: P. aeruginosa PvdQ acylase inhibitors, primary screen, biochemical, fluorescence, plate reader and imaging, single point. actives 0.063% (n = 340,000). PvdQ acylase [Pseudomonas aeruginosa LESB58]. inhibition, % at 10 µM. purified PvdQ acylase. AID 488965, 2010; in the data active means inhibition above about 30%, passing the limit was not always enough; inconclusive means no clear call, values can overlap the other calls;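 further: 0% = vehicle neutral wells and 100% = reference inhibitor wells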
FN deposit inh: inhibitors of fibronectin matrix deposition, primary screen, AH1F cells, Alexa488-fibronectin fluorescence, plate reader. AH1F fibroblasts, overnight. inhibition, % at 12.6 µM. actives 0.086% (n = 350,000). AID 743247, 2014;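 active means mean inhibition across replicates of 30% or more, regardless of how many single replicates reach that level; inconclusive means mean under 30% yet at least half of replicates reach 30%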;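 further: positive control wells lacked labelled fibronectin entirely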
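Assay system: AH1F fibroblasts / Quantity: 10000 cells per well / Medium: DMEM plus 2% serum, read in PBS / Reagent: labelled fibronectin 24 nM / Dosing: single dose, pinned / Times: 1 h cell attachment, overnight exposure to compound and label / Signal: fluorescence, ex 485 nm, em 525 nm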
PDI turbidity: inhibitors of human PDI, primary screen, biochemical, turbidity, single point, plate reader. Protein disulfide-isomerase (Homo sapiens), P07237. PDI insulin aggregation turbidity, A650, 90 min. AID 588391, 2011. actives 0.052% (n = 350,000). inhibition, % at 10 µM;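 active means mean inhibition across replicates of 30% or more, whatever share of single replicates reach that level; inconclusive means mean inhibition below 30% while every single replicate reaches 30%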
Target sequence (P07237 whole entry, looked up): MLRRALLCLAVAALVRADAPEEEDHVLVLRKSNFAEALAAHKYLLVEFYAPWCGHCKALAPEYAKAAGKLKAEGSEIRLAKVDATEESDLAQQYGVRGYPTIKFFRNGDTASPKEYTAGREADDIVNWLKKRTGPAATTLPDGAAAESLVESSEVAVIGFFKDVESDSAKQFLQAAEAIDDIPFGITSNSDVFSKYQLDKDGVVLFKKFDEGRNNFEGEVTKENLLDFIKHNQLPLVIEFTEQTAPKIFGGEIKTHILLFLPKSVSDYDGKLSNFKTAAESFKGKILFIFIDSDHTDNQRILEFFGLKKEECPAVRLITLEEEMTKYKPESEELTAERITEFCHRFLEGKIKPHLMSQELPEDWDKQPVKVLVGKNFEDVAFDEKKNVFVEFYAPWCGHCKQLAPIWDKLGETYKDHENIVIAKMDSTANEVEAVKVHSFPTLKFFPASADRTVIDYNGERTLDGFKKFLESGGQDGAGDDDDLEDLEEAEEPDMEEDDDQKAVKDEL
Env fusion inh: inhibitors of HIV-1 Env-driven cell-cell fusion, primary screen, HeLa-JRFL effector, CEM21 target cells, luciferase | inhibition, % at 12.3 µM | actives 1.1% (n = 360,000) | AID 651610, 2012;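 active means mean replicate inhibition score of at least 50 and every replicate individually at or above 50; inconclusive means only one of the two criteria met; inactive means mean below 50 and not all replicates reaching 50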;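 further: 0% = plate neutral controls and 100% = maraviroc near 300 nM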
ERp5 block: inhibitors of ERp5-driven insulin aggregation, primary screen, biochemical, turbidity, absorbance 650 nm, single point; Protein disulfide-isomerase A6 (Homo sapiens), Q15084; 90 min; inhibition, % at 9.99 µM; actives 0.05% (n = 350,000);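 active means mean replicate inhibition above about 25%, with every replicate also reaching it, limit read from the data, passing the limit was not always enough; inconclusive means only one of those two criteria met; inactive means neither criterion met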
AID977621: growth inhibition of wild-type GFP E. coli, dose response, H69 mutant RFP, cherry-pick | shares compounds with Ecoli rRNA inh | E. coli wild-type GFP strain growth, fluorescence, 24 h | activity change, negative = inhibition at 50 µM | 1,900 tested, under 10 active | AID 977621, 2014;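 active means Wild-type ribosome reporter drop at least double the humanized mutant ribosome reporter drop, growth loss under a set limit; inconclusive means no clear call, values can overlap the other calls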;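 further: wild-type GFP and H69 mutant RFP strains grown together 50/50 in each well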
AID977628: E. coli growth inhibition, wild-type GFP versus h24 humanized RFP strain, dose response, h24 mutant RFP vs wild-type GFP, cherry-pick; shares compounds with Ecoli rRNA inh; E. coli WT GFP strain growth, fluorescence, 24 h; activity change, negative = inhibition at 50 µM; 1,900 tested, under 10 active; AID 977628, 2014;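 active means compound lowering the normal-ribosome reporter at least twice as much as the humanized-ribosome reporter, growth loss under a set limit; inconclusive means no clear call, values can overlap the other calls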;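 further: wild-type GFP and h24 humanized RFP strains co-cultured 1 to 1 per well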
* marks the source's active call; other numbers are inactive results; i = inactive; ? = inconclusive; / = not tested or not shown; [ ] = remark or other dose.

SMILES	Ecoli rRNA inh	PvdQ acylase	FN deposit inh	PDI turbidity	Env fusion inh	ERp5 block	AID977621	AID977628
O=C(Cc1cccc(NC(=O)C2CCN(C(=O)C3CCCCC3)CC2)c1)Nc1cccc(C(=O)N2CCCC2)c1	-21.5*	-6.9	0.3	-1.3	15.1	-8.7	-19.2	/
Cc1ccc(-c2n[nH]c(S(C)(=O)=O)c2C#N)cc1	-21.4*	10.3	1.0	-1.1	2.6	-4.7	-20	?
O=C(c1ccc(N2CCCCC2)c([N+](=O)[O-])c1)N1CCN(c2ccccn2)CC1	-21.1*	-0.8	6.3	-1.5	-0.2	2.3	/	?
CCC1(C(=O)OC)CCc2c(cc(OC)c3ccccc23)C1=O (stereo unspecified)	-26.9*	-7.6	6.9	-2.9	21.9	-4.1	-6.55	-11.8
C/C=C/c1ccc([C@@H]2[C@@H](CO)N3C(=O)CN(C(=O)Nc4ccc(F)cc4)C[C@H]23)cc1	-1.2	/	-4.1	/	/	1.0	/	/
CCCN1CCN(C(=O)c2ccc(Sc3ccc(C)cc3)c(NC(C)=O)c2)CC1	-12.7*	-2.6	/	-11.4	/	3.1	-22	-3.77
Cc1ccc(CSCC(=O)Nc2ccccc2F)cc1	-22.6*	-13.7	-1.4	8.6	4.8	-2.2	-4.52	?
Cc1c(O)ccc2c(CN3CCOCC3)cc(=O)oc12	0.2	-8.1	2.0	19.7	0.9	-1.7	/	/
Cn1c(CO)cnc1SCC(=O)c1ccc(Br)cc1	-20.7*	-19.2	-5.4	2.1	-2.0	-2.5	1.81	-5.83
Cc1ccc(Nc2nc(N)c([N+](=O)[O-])c(N3CCOCC3)n2)cc1	/	-8.2	0.5	0.4	40.0	/	/	/
COC(=O)c1ccc(CSc2nc(-c3ccccc3)cs2)o1	-23.4*	-11.2	/	4.1	/	-2.9	-12.9	/
COc1ccccc1C#Cc1ccc([C@H]2[C@@H](C#N)N(C(=O)C3CCCC3)[C@@H]2CO)cc1	-24.1	/	-2.2	/	13.5[16.7 µM]	2.5	/	/
Cc1onc(-c2ccccc2)c1C(=O)Oc1ccccc1	-28.8*	/	-6.2	0.0	-3.2	-1.2	-3.33	-2.95
COc1ccc(NC(=O)N(C)C[C@H]2OCCCC[C@H](C)Oc3ccc(NS(=O)(=O)c4cn(C)cn4)cc3C(=O)N([C@@H](C)CO)C[C@@H]2C)cc1	-0.4	/	/	/	1.7[16.7 µM]	1.7	/	/
O=S(=O)(Cc1ccco1)Cc1nc(-c2ccc(Cl)cc2)cs1	-33.8*	/	-2.6	-1.5	7.0	-5.1	-1.07	-4.72
O=C(O)c1ccccc1Nc1cc(Cl)c2nonc2c1[N+](=O)[O-]	-20.3*	-8.7	-3.5	7.5	11.4	1.2	?	/
O=C(O)CCN(Cc1ccccc1)S(=O)(=O)c1ccccc1Cl	-19.8*	-15.0	3.2	3.4	2.9	-3.9	-5.66	/
C[C@@H]1CN([C@@H](C)CO)C(=O)Cc2cc(NC(=O)Cn3cnnn3)ccc2O[C@@H]1CN(C)Cc1ccc(C(F)(F)F)cc1	1.3	/	/	/	-18.2[16.7 µM]	-6.1	/	/
COCCOC(=O)c1c(C)oc2ccc(NS(=O)(=O)c3cccs3)cc12	-23.8	-12.9	1.1	-10.7	10.2	4.3	/	/
Clc1ccccc1C1CC(c2ccccc2)=Nc2ccccc2N1 (stereo unspecified)	-19.7*	-12.6	-6.9	2.9	-2.7	-1.9	/	?
Cc1noc(C)c1S(=O)(=O)N(C)C[C@@H]1OCCCC[C@@H](C)Oc2ccc(NS(=O)(=O)c3cccs3)cc2C(=O)N([C@@H](C)CO)C[C@@H]1C	4.3	/	/	/	-1.0[16.7 µM]	1.9	/	/
COc1cccc(C(=O)c2c[nH]c(C(=O)NCc3cccnc3)c2)c1	-29.3*	-7.0	/	-0.8	26.7	-2.6	/	-10.2
COc1ccc2c3c(n(C)c2c1)[C@H](CO)NCC31CCN(S(=O)(=O)c2ccccc2)CC1	-0.8	/	/	/	/	4.6	/	/
CO[C@@H]1CN(C)C(=O)c2ccc(NC(=O)C3CCOCC3)cc2OC[C@@H](C)N(Cc2nccs2)C[C@@H]1C	-0.1	/	-5.9	/	-12.5[16.7 µM]	/	/	/
C[C@@H]1CN(C)C(=O)Cc2cc(N(C)C)ccc2O[C@H]1CN(C)S(C)(=O)=O	-1.3	/	-26.2	/	/	/	/	/
SMILES	Ecoli rRNA inh	PvdQ acylase	FN deposit inh	PDI turbidity	Env fusion inh	ERp5 block	AID977621	AID977628
CCN(C(=O)COC(=O)c1cn(-c2ccccc2)nc1-c1ccccc1)C1CCS(=O)(=O)C1 (stereo unspecified)	-38.7*	-9.3	1.5	7.2	-5.3	0.6	-23.9	-12.2
CC1(CCC(=O)N2CCCC(N3CCN(c4ccc(F)cc4)CC3)C2)CC1 (stereo unspecified)	-24.7*	-20.7	-3.4	6.0	5.7	-0.7	-3.08	?
O=C(CSc1nc2ccccc2s1)NCc1ccc2c(c1)OCO2	/	-10.2	2.4	-1.4	15.4	/	/	/
Cc1ccccc1-n1c([C@@H]2C[C@H]2c2ccccc2)n[nH]c1=S	-28.0*	-20.8	-6.4	3.5	-10.5	4.8	-18.2	-4.51
C[C@@H](NC(=O)[C@H]1[C@H](CO)[C@H]2Cn3c(ccc(-c4cccnc4)c3=O)[C@@H]1N2C)c1ccccc1	2.5	/	/	/	/	-0.6	/	/
Cc1ccc(-c2noc(CSc3nnc(Cc4ccccc4)n3-c3cccc(C)c3)n2)cc1	-7.4	19.2	/	0.7	/	3.5	/	/
Fc1ccc2[nH]c3c(N4CCc5ccccc5C4)ncnc3c2c1	0.0	/	8.9	-1.3	42.3	4.2	/	/
COc1ccc(S(=O)(=O)N(C)C[C@@H]2OCCCC[C@H](C)Oc3ccc(NC(=O)c4ccccc4)cc3C(=O)N([C@H](C)CO)C[C@H]2C)cc1	1.3	/	/	/	7.0[16.7 µM]	4.7	/	/
NC(=O)c1ccsc1NC(=O)COC(=O)CCOc1ccccc1	-22.6*	-16.0	4.8	8.2	-3.4	-0.6	-16.5	/
Cc1cc(C)nc(SCc2cn3c(C)cccc3n2)n1	-18.6*	/	-1.8	1.5	1.6	-1.0	/	?
O=C(Nc1cccc(Oc2ccc3c(c2)C(=O)NC3=O)c1)c1cccs1	-29.9*	5.3	/	-3.2	15.9	-0.2	-4.26	/
NC(=O)c1cccnc1Oc1ccc(Cl)cc1Cl	-30.7*	-0.2	-5.0	4.2	-13.9	2.2	-6.87	-12.5
CCCCNC(=O)c1onc(CSc2cc(C)cc(C)c2)c1C(=O)O	-29.2*	-5.0	-8.1	3.1	-0.4	5.4	-7.86	/
C[C@H](CO)N1C[C@H](C)[C@@H](CN(C)C(=O)CCCN(C)C)OCCCC[C@H](C)Oc2ccc(NC(=O)Nc3cccc4ccccc34)cc2C1=O	-1.6	/	/	/	-7.7[16.7 µM]	5.7	-7.84	?
CC1CCc2c(sc3ncn4c(SCC(=O)NCc5ccco5)nnc4c23)C1 (stereo unspecified)	-20.0*	4.5	/	-1.5	/	-1.5	-10.7	-8.4
CC1=CC(C)(C)N(C(=O)CSc2nnc(N)s2)c2cc(C)c(C)cc21	/	-10.9	-13.0	-3.6	-5.0	/	/	/
